The values below come from ChEMBL document CHEMBL4715825, “Synthesis and biological evaluations of marine oxohexadecenoic acids: PPARα/γ dual agonism and anti-diabetic target gene effects” (Eur J Med Chem, 2018).

Active and inactive are the calls of the source. No cut-off for these calls is given here.

Data set [1] has as its system SGBS. Nature of the data set: Effect on diabetic complication pathway in 8 day differentiated human SGBS cells assessed as downregulation of AGE-RAGE signalling genes at 25 uM incubated for 8 days by Illumina sequencing method. The format is functional, cell-based. Put shortly: (§1)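 SGBS cells were differentiated 4 days in Quickdiff supplemented with compound:BSA or rosiglitazone, then 4 days in 3FC. Total RNA was extracted, and strand-specific TruSeq libraries were sequenced on NextSeq 500 (2×75 bp paired-end). Reads were aligned to hg19 with Tophat/Bowtie and counted as RPKM by Cufflinks. Values are log2 fold over day 0 cells, grouped into KEGG gene sets (n = 2-4).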

The target of data set [2] is T1, Peroxisome proliferator-activated receptor gamma (Homo sapiens) (UniProt P37231).
T1 sequence (whole entry): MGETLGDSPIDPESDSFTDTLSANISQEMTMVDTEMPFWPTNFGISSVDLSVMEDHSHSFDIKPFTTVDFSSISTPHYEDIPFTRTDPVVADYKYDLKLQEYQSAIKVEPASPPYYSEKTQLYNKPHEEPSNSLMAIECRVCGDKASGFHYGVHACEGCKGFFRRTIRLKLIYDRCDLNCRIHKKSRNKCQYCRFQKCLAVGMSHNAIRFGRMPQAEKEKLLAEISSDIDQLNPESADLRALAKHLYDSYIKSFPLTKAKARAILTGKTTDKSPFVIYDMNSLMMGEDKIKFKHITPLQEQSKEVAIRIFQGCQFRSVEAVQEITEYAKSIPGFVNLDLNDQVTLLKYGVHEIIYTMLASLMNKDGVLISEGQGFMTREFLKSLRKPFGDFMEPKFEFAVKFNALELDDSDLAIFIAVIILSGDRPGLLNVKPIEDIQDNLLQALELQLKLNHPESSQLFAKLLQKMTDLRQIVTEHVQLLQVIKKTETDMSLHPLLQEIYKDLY
In words: Agonist activity at human PPARgamma in 8 day differentiated human SGBS cells assessed as increase in leptin gene expression at 25 uM incubated for 24 hrs by SYBR-green based qPCR analysis. In kind it is cell-based. The following applies: filed as agonist.

The target in data set [3] is T1, Peroxisome proliferator-activated receptor gamma (Homo sapiens). In words: Agonist activity at human PPARgamma in 8 day differentiated human SGBS cells assessed as decrease in […] gene expression at 25 uM incubated for 24 hrs by SYBR-green based qPCR analysis. In kind it is cell-based. The following applies: filed as agonist. In general terms: Quantitative PCR measures a nucleic acid by following its amplification.

Data set [4] relates to SGBS. In words: Induction of adipogenesis in 8 day differentiated human SGBS cells assessed as increase in FABP4 mRNA expression at 25 uM measured upto 12 days by qRT-PCR analysis. The format is functional, cell-based. The following applies: time day <=12. In a few lines: (§2)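 SGBS cells were grown to confluence (day 0). Quickdiff medium was supplemented with compound or rosiglitazone for 4 days, followed by 3FC medium. DMSO or DMSO:BSA served as control. RNA was harvested on days 0, 4, 8 and 12, and expression was measured by SYBR-green qPCR. Data are mean ± SEM of at least three biological replicates in duplicate.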

The test system of data set [5] is SGBS. In words: Effect on diabetic complication pathway in 8 day differentiated human SGBS cells assessed as downregulation of TNF signalling genes at 25 uM incubated for 8 days by Illumina sequencing method. In kind it is functional, cell-based. Put shortly:
as §1

In data set [6] the target is T2, Peroxisome proliferator-activated receptor alpha (Homo sapiens) (UniProt Q07869).
T2 sequence (whole entry): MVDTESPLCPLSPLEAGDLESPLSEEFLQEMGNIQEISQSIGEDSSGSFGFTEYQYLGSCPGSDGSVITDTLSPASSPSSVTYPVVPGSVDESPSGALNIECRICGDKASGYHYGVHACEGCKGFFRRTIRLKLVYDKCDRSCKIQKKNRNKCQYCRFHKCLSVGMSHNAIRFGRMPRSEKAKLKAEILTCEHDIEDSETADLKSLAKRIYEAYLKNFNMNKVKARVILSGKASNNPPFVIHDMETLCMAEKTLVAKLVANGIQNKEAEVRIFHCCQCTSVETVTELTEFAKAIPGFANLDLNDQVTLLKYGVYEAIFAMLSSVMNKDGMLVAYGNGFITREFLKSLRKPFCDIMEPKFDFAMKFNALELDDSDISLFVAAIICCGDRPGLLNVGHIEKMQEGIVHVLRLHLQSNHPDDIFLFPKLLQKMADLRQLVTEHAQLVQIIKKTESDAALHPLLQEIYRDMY
In words: Agonist activity at human PPARalpha in 8 day differentiated human SGBS cells assessed as increase in PLIN1 gene expression at 25 uM incubated for 24 hrs by SYBR-green based qPCR analysis. The format is cell-based. Put shortly: (§3)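 SGBS preadipocytes were seeded at passage P6-P8 and grown to confluence. They were differentiated for 4 days in Quickdiff (3FC plus dexamethasone, IBMX and rosiglitazone), then kept in 3FC with medium renewed every fourth day. On day 8, cells were stimulated for 24 h in 3FC with compound:BSA or rosiglitazone. SYBR-green qPCR used gene-specific primers. Data are mean ± SEM of three biological replicates in duplicate.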

For data set [7], the target named is T2, Peroxisome proliferator-activated receptor alpha (Homo sapiens). In words: Agonist activity at human PPARalpha in 8 day differentiated human SGBS cells assessed as increase in […] gene expression at 25 uM incubated for 24 hrs by SYBR-green based qPCR analysis. In kind it is cell-based. The following applies: filed as agonist. Put shortly: as §3
Data set [8] has as its system SGBS. Nature of the data set: Induction of adipogenesis in 8 day differentiated human SGBS cells assessed as upregulation of fatty acid biosynthesis genes at 25 uM incubated for 8 days by Illumina sequencing method. In kind it is functional, cell-based. In a few lines:
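SGBS cells were differentiated for 8 days: Quickdiff for days 0-4 with 2 µM rosiglitazone or 25 µM oxo-fatty acid:BSA, then 3FC. Total RNA was extracted (RIN 9.80-10.00) and strand-specific TruSeq libraries were sequenced on NextSeq 500 (2×75 bp paired-end). Reads were aligned to hg19 and quantified as RPKM. Data were expressed as log2 fold over day-0 cells (n = 2-4) and grouped into KEGG gene sets.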

Data set [9] relates to SGBS. Nature of the data set: Induction of adipogenesis in 8 day differentiated human SGBS cells assessed as increase in ADIPOQ mRNA expression at 25 uM measured over 12 days by qRT-PCR analysis. In kind it is functional, cell-based. The following applies: time 12.0 day. Put shortly:
as §2

A further data set has as its system COS-1. Nature of the data set: Agonist activity at recombinant full length human PPARalpha/gamma/RXRalpha expressed in African green monkey COS-1 cells assessed as induction of CPT1A driven luciferase reporter activity at 25 uM incubated for 18 hrs by dual luciferase reporter gene assay. The format is cell-based. The following applies: filed as agonist. In a few lines: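 COS-1 cells were kept in DMEM/10% FBS at 37 °C, 5% CO2, and seeded at 7×10^4 per well. After 24 h they were lipofected with full-length PPAR and RXR expression plasmids, a PLIN1- or CPT1A-driven luciferase reporter and pRL-CMV Renilla control. Compound in DMSO (final 0.1%) was added 5 h later. After 18 h, cells were lysed for Dual-Luciferase readout. Three biological replicates were run in quadruplicate.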
In general terms: A reporter such as luciferase makes a cellular process visible.

In data set [10] the test system is SGBS. Nature of the data set: Induction of adipogenesis in 8 day differentiated human SGBS cells assessed as increase in CEBPB mRNA expression at 25 uM measured upto 12 days by qRT-PCR analysis. The format is functional, cell-based. The following applies: time day <=12. Put shortly: as §2
A short description of data set [11]: Cytotoxicity against African green monkey COS-1 cells assessed as cell viability at EC50 concentration for PPAR activation assay by XTT assay. The format is cell-based. The following applies: chlorocebus aethiops, read-out: Activity. In a few lines:
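Run on COS-1 cells treated in parallel with the Gal4-LBD PPAR reporter assays. Metabolic NAD(P)H flux was measured by kit XTT assay per the maker's protocol. Absorbance was read at 450/690 nm.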
For orientation: Formazan colour is commonly taken as a measure of viable cells.

Take `CCCCCCCC(=O)/C=C/CCCCCC(=O)O`: the result (with SGBS [1]; in data set [2]; in data set [3]; in the data set with SGBS [4]; in the data set on SGBS [5]; in data set [7]) was Active. In addition, the result with SGBS [8], in the data set with SGBS [9], in the data set on COS-1 and in the data set with SGBS [10] was Active. Further, in data set [6], the result was inactive. In data set [11], the viability is over 90%.

As to `CCCCC/C=C/C(=O)CCCCCCCC(=O)O`, the result (in the data set with SGBS [1]; in data set [2]; in data set [3]; with SGBS [4]; in the data set with SGBS [5]; in data set [7]) was Active. Further, the result in the data set on SGBS [8], in the data set with SGBS [9], with COS-1 and in the data set on SGBS [10] was Active. In addition, the result in [6] was inactive. The viability in [11] was over 90%.
